Only some compounds are listed: those with a hit (about 0.72% of all), similar ones and a draw of the others.
bIAP activator – increases bovine intestinal alkaline phosphatase activity | purified bovine IAP, CDP-star luminescence, 30 min; active compounds read high; fold of DMSO-control signal, blank-subtracted | activation factor at 20 µM | 200,000 compounds, 0.17% hits | AID 1016;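 active = activation factor of 2 or more at 20 µM, a signal rise over negative controls twice the positive control's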
hIAP activ – increases human intestinal alkaline phosphatase activity | purified human IAP, CDP-Star luminescence, 30 min; active compounds read high; 1 = vehicle-only enzyme, 0 = enzyme-free background | activation factor at 10 µM | AID 2524 | P09923 | 330,000 compounds, 0.16% hits;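 active = activation factor of the enzyme at least 2-fold when tested at 20 µM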
Target sequence (P09923 whole entry, looked up): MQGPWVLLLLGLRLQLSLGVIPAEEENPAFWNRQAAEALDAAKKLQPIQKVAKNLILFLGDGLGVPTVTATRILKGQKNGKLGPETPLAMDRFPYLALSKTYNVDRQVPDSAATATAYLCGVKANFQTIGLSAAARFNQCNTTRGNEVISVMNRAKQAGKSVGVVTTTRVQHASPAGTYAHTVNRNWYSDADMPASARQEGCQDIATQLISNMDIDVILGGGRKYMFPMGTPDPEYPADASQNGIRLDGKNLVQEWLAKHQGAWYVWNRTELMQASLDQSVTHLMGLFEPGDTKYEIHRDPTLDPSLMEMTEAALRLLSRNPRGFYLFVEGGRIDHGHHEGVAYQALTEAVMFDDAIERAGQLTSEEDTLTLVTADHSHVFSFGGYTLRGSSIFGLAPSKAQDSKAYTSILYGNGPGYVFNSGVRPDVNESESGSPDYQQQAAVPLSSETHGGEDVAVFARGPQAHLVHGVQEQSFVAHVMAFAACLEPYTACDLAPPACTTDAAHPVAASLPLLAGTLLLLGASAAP
mIAP act – mouse IAP activation; muIAP, CDP-Star luminescence, 30 min; active compounds read high; 1 = vehicle-only enzyme signal, 0 = enzyme-free wells; activation factor at 10 µM; 330,000 compounds, 0.24% hits;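 active = activation factor of at least 2 at 20 µM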
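System: Mouse IAP enzyme | Also added: CDP-Star substrate | Dosing: Compounds dispensed in DMSO | Schedule: 30 min enzyme-substrate-compound incubation at room temperature | Technique: Chemiluminescence readout | Control set: DMSO-only wells and no-enzyme negative control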
mIAP block – mouse IAP inhibition | purified mouse IAP, CDP-Star luminescence, 30 min | inhibition, % at 10 µM | 330,000 compounds, 0.2% hits;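 active = inhibition of at least 40% at 10 µM in the primary screen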
bIAP inh – blocks bovine intestinal alkaline phosphatase activity | purified bovine IAP, CDP-star luminescence, 30 min | inhibition, % at 20 µM | 190,000 tested, under 10 active | AID 1019;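 active = over 50% inhibition of intestinal alkaline phosphatase at 20 µM in the single-dose screen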
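Assay system: bovine IAP enzyme; medium: DEA buffer 100 mM, pH 9.8, with MgCl2 1.0 mM, ZnCl2 0.02 mM; doses: 20 µM single dose; incubation: enzyme reaction for 30 min at room temperature; detection: CDP-star luminescence signal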
hIAP block – blocks human intestinal alkaline phosphatase; AID 2544; purified IAP, CDP-Star luminescence, 30 min; 330,000 compounds, 0.12% hits; inhibition, % at 10 µM;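 active = inhibition reaching a set limit with compound at 10 µM in the primary screen, cut at about 35% in these data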
Of the large screens only hits and unclear results are named; the others gave an inactive call.

O=C(CC(=O)c1ccccc1)Nc1ccccc1	none (no result: bIAP activator, bIAP inh)
COc1cccc(C(O)c2nc3ccccc3n2C(C)C)c1 (configuration not stated)	bIAP activator 2.1
COc1ccc(N(C)S(=O)(=O)c2ccc(Cl)c(C(=O)NCC(C)(C)N3CCOCC3)c2)cc1	none (no result: bIAP activator, bIAP inh)
COc1cc(NC(=O)c2ccc3c(c2)OCO3)c2ncccc2c1	bIAP activator 11
S=C(NCCc1ccc(Cl)cc1)Nc1ccc(Cl)cc1Cl	mIAP act 2.3
Cc1ccc(OCC(=O)N2CCC(Cc3ccccc3)CC2)c([N+](=O)[O-])n1	none (no result: bIAP activator, bIAP inh)
O=C(O)CC1(CC(=O)Nc2ccc(Br)cc2)CCCCC1	none
Cc1cc(=O)oc(C)c1C(=O)NNC(=O)C1(C)CC1Br (configuration not stated)	none (no result: bIAP activator, bIAP inh)
COc1ccc(Cc2nc3ccc(C(=O)NCc4ncc(C)[nH]4)cc3o2)cc1OC	mIAP block 50 (no result: bIAP activator, bIAP inh)
Cc1ccc(/C=C2\SC(=S)N(CC3CCCO3)C2=O)o1 (configuration not stated)	none (no result: bIAP activator, bIAP inh)
Clc1cccc(Cl)c1CSc1nnc(-c2ccncc2)s1	hIAP activ 2.1 (no result: bIAP activator, bIAP inh)
COc1cccc(CNC(=O)CSCc2cnn(-c3ccccc3)c2-n2cccc2)c1OC	bIAP activator 2.3
S=C(Nc1ccc(Cl)c(Cl)c1)NC1CCN(Cc2ccccc2)CC1	mIAP act 2.15
C/C=C/c1ccc(OCCCCN2CC(C)CC(C)C2)c(OC)c1 (configuration not stated)	none
O=C(CN1CCOCC1)Nc1cccc(Cl)c1Cl	none
Cc1ccc(C(=O)NC(NC(=O)c2ccc(C)cc2)C(Cl)Cl)cc1	mIAP act 3.4
CC1CCCCC1NC(=S)Nc1ccc(Cl)cc1Cl (configuration not stated)	mIAP act 2.8
COCC(=O)Nc1cc(C)cn(Cc2ccccc2Cl)c1=O	none (no result: bIAP activator, bIAP inh)
CC(C)NC(=O)Nc1ccc2c(c1)C(=O)N([C@H](C)CO)C[C@H](C)[C@@H](CN(C)C(=O)Nc1ccc(C(F)(F)F)cc1)O2	mIAP act 2.3 (no result: bIAP activator, bIAP inh)
O=[N+]([O-])c1ccc2cn(-c3ccccc3)nc2c1	none
CC(/C=N/NC(=O)c1n[nH]c2c1CCC2)=C\c1ccccc1	none
COc1cc(CNCCc2c[nH]c3ccccc23)ccc1OCc1ccc(F)cc1	bIAP activator 2.9
COc1ccc(Nc2cc(C(=O)NC3CCCC3)c3ccccc3n2)c(OC)c1	none (no result: bIAP activator, bIAP inh)
COC(=O)c1ccc(NC(=S)NC2CC3CCC2C3)cc1 (configuration not stated)	mIAP act 3
CC(=O)Nc1ccc(C2=NN(c3ccccc3)C(c3cccs3)C2)cc1 (configuration not stated)	mIAP act 2.3
C(=N\Nc1nc(-c2cccnc2)nc2ccccc12)/c1ccccc1	none (no result: bIAP activator, bIAP inh)
Cc1cccc(OCC(=O)Nc2ncn[nH]2)c1C	hIAP activ 2 (no result: bIAP activator, bIAP inh)
C[C@H](CO)N1C[C@H](C)[C@@H](CN(C)S(=O)(=O)c2cccs2)Oc2ccc(NC(=O)Nc3ccc4c(c3)OCO4)cc2C1=O	mIAP act 2.2 (no result: bIAP activator, bIAP inh)
O=C(c1ccc(Cl)c(S(=O)(=O)N2CCCCC2)c1)N1CCCC(C(F)(F)F)C1 (configuration not stated)	none (no result: bIAP activator, bIAP inh)
COc1cc(NC(=O)NNC(=O)c2cc3occc3n2C)cc(OC)c1OC	none (no result: bIAP activator, bIAP inh)
C/C=C\C(=O)Nc1cccc(C2=NOC3(C2)C[C@@H](C(N)=O)N(C(=O)c2ccccc2)C3)c1 (some centres not stated)	mIAP block 44 (no result: bIAP activator, bIAP inh)
O=C(Nc1ccccc1)Nc1nc(-c2ccccc2)cs1	none (no result: bIAP activator, bIAP inh)
CCOP(=O)(OCC)C(NC(=O)Nc1ccc(Cl)c(Cl)c1)c1ccccc1 (configuration not stated)	mIAP act 5
COC(=O)c1sccc1NC(=O)Nc1cccc([N+](=O)[O-])c1	mIAP block 66 (no result: bIAP activator, bIAP inh)
Cc1ccc(S(=O)(=O)NCC(=O)N/N=C/c2ccc(Cl)cc2Cl)cc1	none
CN(C)c1ccc(/C=C/c2ccc3ccccc3[n+]2C)cc1	mIAP block 42
Cc1ccc(C)c(CN2CCC(CNC(=O)Nc3ccc(Br)cc3F)CC2)c1	mIAP act 3.2 (no result: bIAP activator, bIAP inh)
Cc1cccc(C)c1NC1=NC2(CCCCC2)N=C(N)N1	none
Cc1ccc(NC2=NC(C(=O)Nc3ccc(C)c(C)c3)CC(=O)N2)cc1 (configuration not stated)	bIAP activator 2
CCCOc1ccc(/C=C/C(=O)NCc2ccccc2)cc1	none
FC(F)Oc1ccc(NC(=S)NCc2ccccc2)cc1	none
Cc1ccc(-c2cc(C(=O)N/N=C/c3cccnc3)n[nH]2)o1	none
CCOC(=O)Cc1csc(NC(=O)CN2C(=O)c3ccccc3C2=O)n1	none (no result: bIAP activator, bIAP inh)
O=C(Nc1cccc(Cl)c1)N1CCN2C(=O)c3ccccc3C12c1ccccc1 (configuration not stated)	mIAP act 2.1
COc1ccc(CCNC(=O)CCCCC(=O)NCCc2ccc(OC)cc2)cc1	none (no result: bIAP activator, bIAP inh)
O=C(Nc1ccc(F)cc1)Nc1ccccc1N1CCCCC1	mIAP act 2.6 (no result: bIAP activator, bIAP inh)
CC(C)(C)c1ccc(/C=N/N2C(=O)CSC2=S)cc1	none (no result: bIAP activator, bIAP inh)
COc1ccc(Cl)c(N2CCN(CCCNC(=O)Nc3ccc(C)cc3)CC2)c1	bIAP activator 2.2
Cc1occc1-c1nnc(SCC(=O)NC2CCC(C)CC2)o1 (configuration not stated)	none (no result: bIAP activator, bIAP inh)
CCCNC(=O)c1ccc2c(c1)C1C3CCC(C3)C1C(c1ccccc1)N2 (configuration not stated)	bIAP activator 2
Cn1c(=O)[nH]c(=O)c2c1nc(NCCCn1ccnc1)n2CCOc1ccccc1	bIAP activator 3.9
CCOc1ccc(NC(=O)COc2ccc3c(c2)CCC3)cc1OC	none (no result: bIAP activator, bIAP inh)
CCc1csc(CNC(=O)C2CCC(=O)N(Cc3cccc(F)c3)C2)n1 (configuration not stated)	none (no result: bIAP activator, bIAP inh)
O=C(CN(C(=O)Cn1nnc(-c2ccccc2F)n1)c1cccc2c1CCCC2)NCc1ccccc1	bIAP activator 2.2
COc1ccc(S(=O)(=O)N(C)C[C@H]2Oc3ccc(NC(=O)Nc4ccc5c(c4)OCO5)cc3C(=O)N([C@H](C)CO)C[C@@H]2C)cc1	mIAP act 2.3 (no result: bIAP activator, bIAP inh)
CCCN(C(=O)CCl)C1=CCCCC1	none
COc1ccccc1NS(=O)(=O)c1cc(NC(C)=O)ccc1N1CCCCC1	none
COc1ccc(OC)c(NC(=O)CSCc2cnn(-c3ccccc3)c2-n2cccc2)c1	none
